Laboratory results from ChEMBL document CHEMBL1629552, “In vitro and in vivo treatments of echinococcus protoscoleces and metacestodes with artemisinin and artemisinin derivatives” (Antimicrob Agents Chemother, 2008).
Calls of active or inactive are those of the source. The rule behind the calls is not given here.

Legend:
[1] = system: Echinococcus granulosus; assay: Antimicrobial activity against Echinococcus granulosus protoscoleces assessed as reduction in protoscoleces viability at 40 uM by trypan blue exclusion assay; type: functional
Summary of the method: (§1)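 E. granulosus protoscoleces were isolated and kept in vitro per earlier work. Compounds from 10 mM DMSO stocks were added at 4, 10 and 40 μM, with nitazoxanide as positive control and DMSO as solvent control. Viability was scored microscopically by trypan blue exclusion over days of culture. The experiment was repeated three times.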

[2] = system: Echinococcus multilocularis; assay: Antimicrobial activity against Echinococcus multilocularis metacestode assessed as increase in alkaline phosphatase activity at 40 uM within 4 days; type: functional, organism-based
Summary of the method: (§2)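 In vitro-cultured E. multilocularis metacestode vesicles were treated for 12 days with compounds at 40 μM (10 mM DMSO stocks). Albendazole was the positive control and matching DMSO the negative control. Culture supernatant was sampled daily and stored at −20°C, and parasite alkaline phosphatase (EmAP) activity was assayed at the time points shown.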

[3] = system: Echinococcus multilocularis; assay: Antimicrobial activity against Echinococcus multilocularis metacestode assessed as increase in alkaline phosphatase activity at 40 uM
[4] = system: Echinococcus multilocularis; assay: Antimicrobial activity against Echinococcus multilocularis metacestode assessed as loss of multicellular structure of germinal layer by transmission electron microscopy; type: functional, organism-based
[5] = species: Mus musculus; assay: Toxicity against Echinococcus multilocularis -infected in BALB/c mouse assessed as adverse effect; type: organism-based; settings: in vivo
[6] = system: Echinococcus granulosus; assay: Antimicrobial activity against Echinococcus granulosus protoscoleces assessed as reduction in protoscoleces viability at 10 uM by trypan blue exclusion assay; type: functional; summary of the method: as §1
[7] = system: Echinococcus granulosus; assay: Antimicrobial activity against Echinococcus granulosus metacestode assessed as loss of multicellular structure of germinal layer by transmission electron microscopy; type: functional
[8] = system: Echinococcus multilocularis; assay: Antimicrobial activity against Echinococcus multilocularis -infected in BALB/c mouse assessed as parasite weight at 200 mg/kg body weight intragastrically administered 8 weeks post-infecion (reference value: 5.71+/-1.79 g); type: functional; settings: route intragastric
[9] = system: Echinococcus multilocularis; assay: Antimicrobial activity against Echinococcus multilocularis metacestode assessed as increase in alkaline phosphatase activity at 40 uM after 8 days; type: functional, organism-based; summary of the method: as §2
[10] = system: Echinococcus granulosus; assay: Antimicrobial activity against Echinococcus granulosus protoscoleces assessed as reduction in protoscoleces viability at 40 uM upto 2 days by trypan blue exclusion assay; type: functional; summary of the method: as §1
[11] = system: Echinococcus granulosus; assay: Antimicrobial activity against Echinococcus granulosus protoscoleces assessed as reduction in protoscoleces viability at 40 uM after 6 days by trypan blue exclusion assay; type: functional; summary of the method: as §1

SMILES	Activity [1]	Activity [2]	Activity [3]	Activity [4]	Activity [5]	Activity [6]	Activity [7]	Activity [8]	Activity [9]	Activity [10]	Activity [11]
C[C@@H]1CC[C@H]2[C@@H](C)C(=O)O[C@@H]3O[C@@]4(C)CC[C@@H]1[C@]32OO4	inactive	inactive	inactive	–	–	–	–	–	–	–	–
C[C@H]1[C@H](OC(=O)CCC(=O)O)O[C@@H]2O[C@@]3(C)CC[C@H]4[C@H](C)CC[C@@H]1[C@@]24OO3 [ARTESUNATE]	Active	Active	inactive	Active	Non-toxic	inactive	Active	4.6 g	–	–	–
CC(=O)Oc1ccccc1C(=O)Nc1ncc([N+](=O)[O-])s1	–	–	–	–	–	Active	–	–	–	–	–
C[C@H]1[C@@H](O)O[C@@H]2O[C@@]3(C)CC[C@H]4[C@H](C)CC[C@@H]1[C@@]24OO3 [ARTENIMOL]	Active	–	inactive	Active	Non-toxic	inactive	Active	4.11 g	Active	inactive	90%
CO[C@H]1O[C@@H]2O[C@@]3(C)CC[C@H]4[C@H](C)CC[C@@H]([C@H]1C)[C@@]24OO3	inactive	inactive	inactive	–	–	–	–	–	–	–	–
CCCSc1ccc2[nH]c(NC(=O)OC)nc2c1 [ALBENDAZOLE]	–	–	–	–	–	–	–	2.96 g	–	–	–
